Measured values as given in ChEMBL document CHEMBL4706611, “Selective targeting of the αC and DFG-out pocket in p38 MAPK” (Eur J Med Chem, 2020).

experiment: Metabolic stability in human liver microsomes assessed as compound remaining preincubated for 5 mins in presence of NADPH regeneration system followed by HLM addition measured after 240 mins by LC-MS analysis; type: ADME, Microsome; conditions: read-out: Stabilty
Method in brief: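 Compounds were incubated with human liver microsomes and sampled at 0, 10, 20, 30, 60, 120, 180 and 240 min. Degradation and metabolite formation were followed by LC-MS, ESI(+). Run in triplicate; mean with standard deviation reported.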

| remaining at 4 h [%] | SMILES |
| --- | --- |
| 66.9 | NC(=O)[C@H](CCC1CCCCC1)NC(=O)c1ccc(CNC(=O)c2cnn(-c3ccccc3)c2N)cc1 |
| 83.5 | Nc1c(C(=O)NCc2ccc(C(=O)N[C@@H](CCC3CCCCC3)C(=O)Nc3ccc(F)cc3)cc2)cnn1-c1ccccc1 |
| 99.5 | Nc1c(C(=O)NCc2ccc(C(=O)N[C@@H](CCC3CCCCC3)C(=O)NCc3ccncc3)cc2)cnn1-c1ccccc1 |
| 64 | CCNC(=O)[C@H](CCC1CCCCC1)NC(=O)c1ccc(CNC(=O)c2cnn(-c3ccccc3)c2N)cc1 |
